Experimental data taken from ChEMBL document CHEMBL1121516, “Synthesis and biological activity of fluoroalkylamine derivatives of narcotic analgesics” (J Med Chem, 1980).
Activity calls are given as the source filed them. No cut-off for these calls is given here.

Columns and labels:
[1] = […] (pKa) value was evaluated; assay type: physicochemical
Procedure, shortened: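 pKa by potentiometric titration in distilled water at 24 °C. Compound dissolved at 5 to 7.5×10^-3 M and titrated with 0.1039 M NaOH, with pH change followed on a pH meter. Each compound run in triplicate.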

Mus musculus [2] = species on record: Mus musculus; test: Analgesic activity determined in the mouse hot plate test expressed as ED50; IA means in active to 100; assay type: functional, organism-based
[3] = target: T1, Opioid receptors; mu/kappa/delta (Homo sapiens, UniProt P41145+P41143+P35372); test: Inhibition of Opioid receptors with [3H]naloxone binding in the absence of NaCl; assay type: protein assay, Cavia porcellus
[4] = target: T1, Opioid receptors; mu/kappa/delta; test: Inhibition of Opioid receptors binding by inhibiting specific [3H]naloxone binding by 50% in the presence of 100 mM NaCl; assay type: protein assay, Cavia porcellus
Rattus norvegicus [5] = test: Serum citrate level when administered intraperitoneally at dose 12.5 mg/kg in 5 rats; assay type: functional, organism-based; set-up: dose 12.5 mg/kg
Procedure, shortened: (§1)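 Male Sprague–Dawley rats (200–225 g), dosed ip. Blood centrifuged to obtain serum, and citrate measured by the Camp and Farmer procedure. Values reported as mg/mL with SE.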

Cavia porcellus [6] = species on record: Cavia porcellus; test: Agonist potency was evaluated in the guinea pig ileum; assay type: functional
Cavia porcellus [7] = species on record: Cavia porcellus; test: Inhibitory Dose required to reduce electrically stimulated contractions by 50% in guinea pig ileum; I = Infinite; assay type: functional
Mus musculus [8] = species on record: Mus musculus; test: Analgesic activity determined in the mouse hot plate test expressed as ED50; Range is 6.4-12.8; assay type: functional
Rattus norvegicus [9] = test: Serum citrate level when administered intraperitoneally at dose 45 mg/kg in 7 rats; assay type: functional, organism-based; set-up: dose 45 mg/kg; procedure, shortened: as §1
Cavia porcellus [10] = species on record: Cavia porcellus; test: (§2) Antagonist potency was evaluated in the mouse vas deferens relative to naloxone = 1; assay type: functional
Mus musculus [11] = species on record: Mus musculus; test: Analgesic activity determined in the mouse hot plate test expressed as ED50; I = inactive at 40; assay type: functional, organism-based
Mus musculus [12] = species on record: Mus musculus; test: Analgesic activity determined in the mouse hot plate test expressed as ED50; Range is 17.8-72.1; assay type: functional
Mus musculus [13] = species on record: Mus musculus; test: Analgesic activity determined in the mouse hot plate test expressed as ED50
Mus musculus [14] = species on record: Mus musculus; test: Analgesic activity determined in the mouse hot plate test expressed as ED50; value ranges from 12.7-29.8; assay type: functional
Rattus norvegicus [15] = test: Serum citrate level when administered intraperitoneally at dose 40 mg/kg in 6 rats; assay type: functional, organism-based; set-up: dose 40 mg/kg; procedure, shortened: as §1
Mus musculus [16] = species on record: Mus musculus; test: Analgesic activity determined in the mouse hot plate test expressed as ED50; value ranges from 3.2-6.1; assay type: functional
Cavia porcellus [17] = species on record: Cavia porcellus; test: Agonist potency evaluated in the guinea pig ileum; assay type: functional
Mus musculus [18] = species on record: Mus musculus; test: as §2; assay type: functional
Mus musculus [19] = species on record: Mus musculus; test: Analgesic activity determined in the mouse hot plate test expressed as ED50; Range is 6.3-14.8; assay type: functional
Mus musculus [20] = species on record: Mus musculus; test: Equilibrium dissociation constant (Ke) against response produced by normorphine in the mouse vas deferens; assay type: functional
Cavia porcellus [21] = species on record: Cavia porcellus; test: Inhibitory Dose required to reduce electrically stimulated contractions by 50% in guinea pig ileum; assay type: functional; conditions: read-out: ID50 (the source's name)

Structure (SMILES) | pKa [1] | IC50 [3] [nM] | IC50 [4] [nM] | further results
CCOC(=O)C1(c2ccccc2)CCN(CC(F)F)CC1.Cl | 5.23 | 85000 | 110000 | ED50 (Mus musculus [2]): inactive
O=C(O)CF | – | – | – | Level (Rattus norvegicus [5]): 132 mg/mL
CCOC(=O)C1(c2ccccc2)CCN(CC(F)(F)F)CC1.Cl | 3.13 | 10000 | 60000 | ED50 (Mus musculus [2]): inactive
CS(=O)(=O)O.C[C@H]1C2Cc3ccc(O)cc3[C@@]1(C)CCN2CCF | 8.35 | 50 | 100 | Agonist potency (Cavia porcellus [6]): 0; ID50 (Cavia porcellus [7]): inactive; ED50 (Mus musculus [8]): 9.16 mg/kg; Level (Rattus norvegicus [9]): 121 mg/mL
CS(=O)(=O)O.C[C@H]1C2Cc3ccc(O)cc3[C@@]1(C)CCN2CC(F)(F)F | 4.56 | 1700 | 2500 | Agonist potency (Cavia porcellus [10]): 0; ED50 (Mus musculus [11]): inactive
CCN1CC[C@]2(C)c3cc(O)ccc3CC1[C@@H]2C.CS(=O)(=O)O | 9.42 | 180 | 200 | ED50 (Mus musculus [12]): 44.7 mg/kg
CN1CC[C@]23c4c5ccc(O)c4O[C@H]2[C@@H](O)C=C[C@H]3[C@H]1C5 [MORPHINE] | – | – | – | ED50 (Mus musculus [13]): 1.2 mg/kg
CCOC(=O)C1(c2ccccc2)CCN(CCF)CC1.Cl | 7.43 | 20000 | 64000 | ED50 (Mus musculus [14]): 19.4 mg/kg; Level (Rattus norvegicus [15]): 81 mg/mL
CCOC(=O)C1(c2ccccc2)CCN(CC)CC1.Cl | 9.03 | 5000 | 120000 | ED50 (Mus musculus [16]): 4.4 mg/kg
CS(=O)(=O)O.C[C@H]1C2Cc3ccc(O)cc3[C@@]1(C)CCN2CC(F)F | 6.52 | 1000 | 1150 | Agonist potency (Cavia porcellus [17]): 0.16; Antagonist potency (Mus musculus [18]): 0.001; ED50 (Mus musculus [19]): 9.7 mg/kg; Ke (Mus musculus [20]): 2930 nM; IC50 (Cavia porcellus [21]): 453 nM
